From PubChem BioAssay come the findings set out here.

Active and inactive are the calls of the source.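 How the source made its calls, unless noted: active means viability at or below 10% of carrier control in both of two separate runs; inconclusive means viability at or below 10% in only one of the two runs; inactive means the rest.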

The nature of assay [1]: reducers of endogenous Her2 protein level, primary screen, SKBR3 breast tumor cells, AlphaScreen, ATP viability (AID 461;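 active means Her2 level under about 52% in both replicate screens, with viability over 70% of control, limit read from the data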;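 on Her2 level: lower value means less Her2 protein in the cells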;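 on viability: percent of carrier control wells set as 100% viability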). The note with it: 18-24 h, measured here: SKBR3 viability, ATP luminescence, at 10 µM.
For assay [2], the target named is Receptor tyrosine-protein kinase erbB-2 (Homo sapiens) (UniProt P04626). The description is as above. Conditions: 18-24 h, at 10 µM, stronger effect = lower value.
Sequence of Receptor tyrosine-protein kinase erbB-2 (Homo sapiens) (P04626 whole entry, looked up): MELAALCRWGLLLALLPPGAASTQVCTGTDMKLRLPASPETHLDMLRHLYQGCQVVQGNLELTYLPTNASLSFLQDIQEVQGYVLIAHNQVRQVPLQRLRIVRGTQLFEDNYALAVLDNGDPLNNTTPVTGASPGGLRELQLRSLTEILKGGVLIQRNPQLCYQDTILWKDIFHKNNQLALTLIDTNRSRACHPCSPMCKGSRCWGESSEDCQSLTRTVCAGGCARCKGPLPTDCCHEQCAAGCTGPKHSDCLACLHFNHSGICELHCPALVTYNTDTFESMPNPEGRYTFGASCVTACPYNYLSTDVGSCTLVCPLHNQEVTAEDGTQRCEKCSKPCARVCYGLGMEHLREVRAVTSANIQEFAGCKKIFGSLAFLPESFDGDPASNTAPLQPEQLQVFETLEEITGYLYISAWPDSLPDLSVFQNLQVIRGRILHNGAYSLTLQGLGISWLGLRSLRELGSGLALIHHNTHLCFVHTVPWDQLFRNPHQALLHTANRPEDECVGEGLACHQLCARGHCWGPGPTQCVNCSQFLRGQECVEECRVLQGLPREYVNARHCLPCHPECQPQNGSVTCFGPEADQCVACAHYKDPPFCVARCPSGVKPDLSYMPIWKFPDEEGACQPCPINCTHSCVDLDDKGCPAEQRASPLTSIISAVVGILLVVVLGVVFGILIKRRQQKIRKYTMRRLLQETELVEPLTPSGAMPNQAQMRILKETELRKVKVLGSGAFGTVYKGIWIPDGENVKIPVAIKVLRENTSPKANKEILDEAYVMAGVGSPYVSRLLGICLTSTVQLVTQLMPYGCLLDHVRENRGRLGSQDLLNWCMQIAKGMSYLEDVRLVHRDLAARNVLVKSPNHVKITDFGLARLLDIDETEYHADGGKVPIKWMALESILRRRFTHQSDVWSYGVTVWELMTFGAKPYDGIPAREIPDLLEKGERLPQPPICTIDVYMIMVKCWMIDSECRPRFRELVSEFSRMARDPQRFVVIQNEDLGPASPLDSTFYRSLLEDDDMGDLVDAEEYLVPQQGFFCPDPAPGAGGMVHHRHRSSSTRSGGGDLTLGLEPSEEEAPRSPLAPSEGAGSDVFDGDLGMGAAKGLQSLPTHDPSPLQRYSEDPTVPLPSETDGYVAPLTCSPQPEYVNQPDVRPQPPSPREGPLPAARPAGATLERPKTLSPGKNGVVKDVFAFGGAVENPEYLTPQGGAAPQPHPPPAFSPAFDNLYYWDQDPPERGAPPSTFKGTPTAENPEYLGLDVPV
Assay [3] can be described thus: SK-BR-3 cell growth inhibitors, pilot screen, 24 h, human (AID 572).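 Further: compound exposure lasted between 18 and 24 h rather than exactly 24 h; 100% = carrier-treated control wells.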 The note with it: SK-BR-3 viability, CellTiter-Glo luminescence, at 10 µM, stronger effect = lower value.
Assay [4] is described as follows: HUVEC growth inhibition – cell-based, human, primary screen (AID 575;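 active means viability at or below 30% in both replicate assays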;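 further: 100% = median of untreated cell wells with 0.1% DMSO on each plate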). The note with it: HUVEC proliferation, CellTiter-Glo luminescence, 72 h; at 10 µM; stronger effect = lower value. A digest of the protocol:
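System – primary HUVEC, no more than 12 passages · Medium – Low-serum (2% FBS) EBM, supplemented · Times – 72 h exposure, 37 °C, 5% CO2, 30 min RT equilibration · Measured by – luminescent ATP assay · Read-out – % viability relative to median vehicle-well signal on each plate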

Assay [5] can be described thus: growth inhibitors of H69AR lung tumor, primary screen, human, duplicate replicates (AID 580;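 active means viability at or under a set limit in both replicates, limit being median viability minus 3 SD, cut at about 48% in these data, passing the limit was not always enough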;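 further: 100% = mean luminescence of untreated wells and 0% = no signal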). Conditions: H69AR lung tumor cells viability, ATP luminescence, 72 h; at 10 µM; stronger effect = lower value.
Assay [6] is described as follows: reversal of MRP1-mediated doxorubicin resistance, pilot screen, H69AR cells, doxorubicin co-treatment (AID 601;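 active means viability loss from added drug above about 55%, and viability with drug at most 40%, in both replicates, limit read from the data, passing the limit was not always enough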). Conditions: CellTiter-Glo, 72 h, at 10 µM; for differential viability (reversal): stronger effect = higher value.
Assay [7] in a line: 384-well plate pilot, post-Golgi transport modulator project, inhibition of yeast transport mutant growth (AID 636; in the data active means inhibition above about 31%). The note with it: absorbance 615 nm, about 18 h, stronger effect = higher value.
Assay [8] in a line: growth suppression of yeast trafficking mutant, preliminary HTS, modulators of trafficking downstream of Golgi apparatus project, 1536-format plate, OD 615 nm (AID 637; in the data active means inhibition above about 30%). Conditions: yeast transport mutant growth, absorbance 615 nm, 18 h; stronger effect = higher value.
Where [9] appears, read: H69AR cells + 2 uM doxorubicin, measured here: viability with 2 uM doxorubicin, stronger effect = lower value.
The mark [10] stands for this setting: H69AR cells, compound alone cytotoxicity.

The viability is a read-out of living cells in per cent, often relative to untreated cells. The term inhibition denotes the change of the read-out against control, counted positive when it falls. With `O=C(CN1C(=O)CCSc2ccccc21)Nc1ccc(F)cc1`, the viability was 94% in assay [1]; 94% (inactive) in assay [3]; 97.6% (inactive) in assay [4]; 98.5% (inactive) in assay [5]; 97.5% in assay [6] (setting [9]); 98.5% in assay [6] (setting [10]). The Her2 level in assay [2] was 112% (inactive). Moreover, in assay [6] (H69AR cells + 2 uM doxorubicin), the differential viability (reversal) is 1.06% (inactive). The values for the inhibition in assay [7] and in assay [8] were 3.29% (inactive) and 0.16% (inactive), respectively.

In the case of `COc1ccc(-c2noc(CCCC(=O)O)n2)cc1`, the viability in assay [1] is 130%; in assay [3] it was 130% (inactive); in assay [4] it was 97.1% (inactive); in assay [5], 95% (inactive); in assay [6] (setting [9]) it was 89.9%; in assay [6] (setting [10]), 95%. For the same compound, in assay [2], the Her2 level is 91.5% (inactive). In assay [6] (H69AR cells + 2 uM doxorubicin), the differential viability (reversal) is 5.04% (inactive). Besides, the inhibition in assay [7] was -6.4% (inactive); in assay [8] it was 5.08% (inactive).

`O=C(CSc1nc2ccccc2s1)N1CCN(C(=O)c2ccco2)CC1`: the viability in assay [1] is 86.5%; in assay [3], 86.5% (inactive); in assay [4] it was 79.8% (inactive); in assay [5] it was 104% (inactive); in assay [6] (setting [9]), 94.6%; in assay [6] (setting [10]), 104%. Further, the Her2 level in assay [2] is 97% (inactive). Moreover, the differential viability (reversal) in assay [6] (H69AR cells + 2 uM doxorubicin) was 9.76% (inactive). Also, the inhibition in assay [7] is -3.82% (inactive); in assay [8], -5.17% (inactive).

For `O=C(C1CCCN(S(=O)(=O)c2cnc[nH]2)C1)N1CC(=O)N(CCc2ccccc2)C(=O)C1` (stereo not given), the viability in assay [1] is 93.5%; in assay [3], 93.5% (inactive); in assay [4] it was 105% (inactive); in assay [5], 95% (inactive); in assay [6] (setting [9]), 99.7%; in assay [6] (setting [10]), 95%. Also, the Her2 level in assay [2] is 92% (inactive). Also, the differential viability (reversal) in assay [6] (H69AR cells + 2 uM doxorubicin) was -4.7% (inactive). Further, the values for the inhibition in assay [7] and in assay [8] were -0.8% (inactive) and 21.6% (inactive), respectively.

Take `O=C(Oc1ccc2c(c1)CCC2)N1CCOCC1`: the viability in assay [1] was 90%; in assay [3], 90% (inactive); in assay [4] it was 99.9% (inactive); in assay [5], 95.6% (inactive); in assay [6] (setting [9]), 88.9%; in assay [6] (setting [10]) it was 95.6%. For the same compound, the Her2 level in assay [2] was 144% (inactive). For the same compound, the differential viability (reversal) in assay [6] (H69AR cells + 2 uM doxorubicin) is 6.64% (inactive). Also, the inhibition was 4.87% (inactive) in assay [7] and -5% (inactive) in assay [8].

As to `O=C(NCc1cccs1)c1cc2c(s1)-c1ccccc1OC2`, the viability was 96% in assay [1]; 96% (inactive) in assay [3]; 76.8% (inactive) in assay [4]; 94.8% (inactive) in assay [5]; 89.7% in assay [6] (setting [9]); 94.8% in assay [6] (setting [10]). In addition, in assay [2], the Her2 level is 91.5% (inactive). Also, the differential viability (reversal) in assay [6] (H69AR cells + 2 uM doxorubicin) was 5.04% (inactive). The inhibition in assay [7] was -5.2% (inactive); in assay [8] it was 3.77% (inactive).

As to `COc1ccc(C)cc1NC(=O)c1nc2nc(C)cc(C)n2n1`, the viability is 86% in assay [1]; 86% (inactive) in assay [3]; 73% (inactive) in assay [4]; 85.1% (inactive) in assay [5]; 86.6% in assay [6] (setting [9]); 85.1% in assay [6] (setting [10]). In addition, in assay [2], the Her2 level is 76% (inactive). For the same compound, the differential viability (reversal) in assay [6] (H69AR cells + 2 uM doxorubicin) was -1.54% (inactive). For the same compound, the inhibition in assay [7] was -6.13% (inactive); in assay [8] it was -1.11% (inactive).

Consider `N#Cc1c(N)n(CCNC(=O)c2cccs2)c2nc3ccccc3nc12`, for which the viability is 82.5% in assay [1]; 82.5% (inactive) in assay [3]; 97.9% (inactive) in assay [4]; 90.9% (inactive) in assay [5]; 98.5% in assay [6] (setting [9]); 90.9% in assay [6] (setting [10]). Further, in assay [2], the Her2 level was 84.5% (inactive). Moreover, the differential viability (reversal) in assay [6] (H69AR cells + 2 uM doxorubicin) is -7.67% (inactive). The inhibition in assay [7] was -5.6% (inactive); in assay [8], -0.16% (inactive).

`CCOc1ccc(CN2C(=O)c3ccccc3C2C(=O)NCc2cccnc2)cc1` (stereo not given): the viability in assay [1] is 96%; in assay [3], 96% (inactive); in assay [4] it was 86.6% (inactive); in assay [5] it was 98.8% (inactive); in assay [6] (setting [9]) it was 97%; in assay [6] (setting [10]), 98.8%. In addition, the Her2 level in assay [2] was 96.5% (inactive). In addition, in assay [6] (H69AR cells + 2 uM doxorubicin), the differential viability (reversal) was 1.78% (inactive). For the same compound, the inhibition was -0.91% (inactive) in assay [7] and -3.02% (inactive) in assay [8].

As to `CCCN1C=CC(=C2C(=O)c3ccccc3C2=O)C=C1`, the viability is 88% in assay [1]; 88% (inactive) in assay [3]; 42.9% (inactive) in assay [4]; 40.8% (active) in assay [5]; 43.8% in assay [6] (setting [9]); 40.8% in assay [6] (setting [10]). Moreover, the Her2 level in assay [2] is 123% (inactive). For the same compound, the differential viability (reversal) in assay [6] (H69AR cells + 2 uM doxorubicin) is -3% (inactive). Further, the inhibition in assay [7] was -1.92% (inactive); in assay [8], 1% (inactive).

Consider `CN(Cc1ccco1)C(=O)Cn1c(=O)oc2cc(S(=O)(=O)NCc3ccccc3)ccc21`, for which the viability in assay [1] is 92%; in assay [3] it was 92% (inactive); in assay [4], 96.4% (inactive); in assay [5] it was 89.8% (inactive); in assay [6] (setting [9]), 93.4%; in assay [6] (setting [10]), 89.8%. Also, the Her2 level in assay [2] was 85.5% (inactive). Also, in assay [6] (H69AR cells + 2 uM doxorubicin), the differential viability (reversal) was -3.67% (inactive). Moreover, the inhibition in assay [7] was -2.67% (inactive); in assay [8], 1.8% (inactive).

For the compound `COc1cc(C(c2sc3nc(C)nn3c2O)N2CC(C)CC(C)C2)cc(OC)c1OC` (stereo not given), the viability in assay [1] is 78%; in assay [3], 78% (inactive); in assay [4], 98.8% (inactive); in assay [5] it was 103% (inactive); in assay [6] (setting [9]), 103%; in assay [6] (setting [10]), 103%. In addition, the Her2 level in assay [2] is 98.5% (inactive). The differential viability (reversal) in assay [6] (H69AR cells + 2 uM doxorubicin) is 0.2% (inactive). Besides, the inhibition in assay [7] is 0.9% (inactive); in assay [8] it was 0.17% (inactive).

In the case of `CCOC(=O)c1c(C)[nH]c(C(=O)Cn2c(=O)oc3ccccc32)c1C`, the viability was 102% in assay [1]; 102% (inactive) in assay [3]; 108% (inactive) in assay [4]; 89.5% (inactive) in assay [5]; 86.6% in assay [6] (setting [9]); 89.5% in assay [6] (setting [10]). In addition, in assay [2], the Her2 level is 93.5% (inactive). Besides, the differential viability (reversal) in assay [6] (H69AR cells + 2 uM doxorubicin) was 2.91% (inactive). In addition, the values for the inhibition in assay [7] and in assay [8] were -3.97% (inactive) and 0.33% (inactive), respectively.

In the case of `COc1ccc(-c2cc(C(=O)NCCc3ccccc3)no2)cc1OC`, the viability in assay [1] was 102%; in assay [3], 102% (inactive); in assay [4], 92.3% (inactive); in assay [5] it was 89.9% (inactive); in assay [6] (setting [9]) it was 86.6%; in assay [6] (setting [10]), 89.9%. The Her2 level in assay [2] is 85.5% (inactive). Further, in assay [6] (H69AR cells + 2 uM doxorubicin), the differential viability (reversal) is 3.29% (inactive). Besides, the inhibition in assay [7] was -4.19% (inactive); in assay [8], -12.7% (inactive).

As for `O=C(NCc1cccnc1)c1ccc(=O)oc1`, the viability in assay [1] is 89.5%; in assay [3], 89.5% (inactive); in assay [4], 106% (inactive); in assay [5], 83.4% (inactive); in assay [6] (setting [9]) it was 88.3%; in assay [6] (setting [10]), 83.4%. Moreover, the Her2 level in assay [2] was 90% (inactive). In addition, the differential viability (reversal) in assay [6] (H69AR cells + 2 uM doxorubicin) is -4.97% (inactive). Moreover, the inhibition in assay [7] was -5.81% (inactive); in assay [8], -5.33% (inactive).

For `Cn1c(=O)[nH]c(=O)c2[nH]c(CN3CCN(C(=O)c4ccco4)CC3)nc21`, the viability was 98.5% in assay [1]; 98.5% (inactive) in assay [3]; 90.3% (inactive) in assay [4]; 107% (inactive) in assay [5]; 92.9% in assay [6] (setting [9]); 107% in assay [6] (setting [10]). Moreover, the Her2 level in assay [2] was 80% (inactive). Also, the differential viability (reversal) in assay [6] (H69AR cells + 2 uM doxorubicin) is 13.8% (inactive). In addition, the inhibition in assay [7] is -1.58% (inactive); in assay [8] it was 0.73% (inactive).
